Laboratory results reported in article PMC9305210 (British Journal of Clinical Pharmacology, 2022).

Experiments:
Safety and tolerability = type: in vivo, human; conditions: for tolerability: 100‐400 mg/day for up to 14 days, healthy subjects; for TEAE leading to discontinuation: one subject
Method in brief: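 Randomized, double-blind, placebo-controlled; cohorts of 8 (6:2) healthy adults given oral solution daily for a planned 14 days after ≥8 h fast, confined on site days −3 to 15 plus 1 follow-up day. Monitoring covered AEs, physical examination, BMI, vital signs, ECG and clinical laboratory tests. Subjects with ≥1 treatment-emergent AE counted across all subjects receiving at least one dose.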

[1] = healthy subjects, cited from earlier work
24HC levels in the brain = conditions: single oral administration in mice; cited from earlier work
CH24H = conditions: CH24H‐knockout mice vs wild‐type controls; cited from earlier work
[2] = Soticlestat total, n = 30, listed as soticlestat

O=C(c1cccnc1-c1ccncc1)N1CCC(O)(Cc2ccccc2)CC1 [Soticlestat, soticlestat]
Number of subjects (%) with TEAEs: Moderate (Safety and tolerability; 100 mg QD, n = 6): 0 | Number of subjects (%) with TEAEs: Not related (Safety and tolerability; 100 mg QD, n = 6): 0 | Number of subjects (%) with TEAEs: Related (Safety and tolerability; 100 mg QD, n = 6): 0 | Number of subjects (%) with TEAEs: Severe (Safety and tolerability; 100 mg QD, n = 6): 0 | Number of subjects (%): Deaths (Safety and tolerability; 100 mg QD, n = 6): 0 | Number of subjects (%) with SAEs (Safety and tolerability; 300 mg BID, n = 6): 0 | Number of subjects (%) with TEAEs (Safety and tolerability; 300 mg BID, n = 6): 5 (83.3) | Number of subjects (%) with TEAEs: Leading to discontinuation (Safety and tolerability; 300 mg BID, n = 6): 1 (16.7) | Number of subjects (%) with TEAEs: Mild (Safety and tolerability; 300 mg BID, n = 6): 5 (83.3) | Number of subjects (%) with TEAEs: Moderate (Safety and tolerability; 300 mg BID, n = 6): 0 | Number of subjects (%) with TEAEs: Not related (Safety and tolerability; 300 mg BID, n = 6): 0 | Number of subjects (%) with TEAEs: Related (Safety and tolerability; 300 mg BID, n = 6): 5 (83.3) | Number of subjects (%) with TEAEs: Severe (Safety and tolerability; 300 mg BID, n = 6): 0 | Number of subjects (%): Deaths (Safety and tolerability; 300 mg BID, n = 6): 0 | Number of subjects (%) with SAEs (Safety and tolerability; 300 mg QD, n = 6): 0 | Number of subjects (%) with TEAEs (Safety and tolerability; 300 mg QD, n = 6): 1 (16.7) | Number of subjects (%) with TEAEs: Leading to discontinuation (Safety and tolerability; 300 mg QD, n = 6): 0 | Number of subjects (%) with TEAEs: Mild (Safety and tolerability; 300 mg QD, n = 6): 1 (16.7) | Number of subjects (%) with TEAEs: Moderate (Safety and tolerability; 300 mg QD, n = 6): 0 | Number of subjects (%) with TEAEs: Not related (Safety and tolerability; 300 mg QD, n = 6): 0 | Number of subjects (%) with TEAEs: Related (Safety and tolerability; 300 mg QD, n = 6): 1 (16.7) | Number of subjects (%) with TEAEs: Severe (Safety and tolerability; 300 mg QD, n = 6): 0 | Number of subjects (%): Deaths (Safety and tolerability; 300 mg QD, n = 6): 0 | Number of subjects (%) with SAEs (Safety and tolerability; 400 mg QD, n = 6): 0 | Number of subjects (%) with TEAEs (Safety and tolerability; 400 mg QD, n = 6): 5 (83.3) | Number of subjects (%) with TEAEs: Leading to discontinuation (Safety and tolerability; 400 mg QD, n = 6): 0 | Number of subjects (%) with TEAEs: Mild (Safety and tolerability; 400 mg QD, n = 6): 4 (66.7) | Number of subjects (%) with TEAEs: Moderate (Safety and tolerability; 400 mg QD, n = 6): 1 (16.7) | Number of subjects (%) with TEAEs: Not related (Safety and tolerability; 400 mg QD, n = 6): 1 (16.7) | Number of subjects (%) with TEAEs: Related (Safety and tolerability; 400 mg QD, n = 6): 4 (66.7) | Number of subjects (%) with TEAEs: Severe (Safety and tolerability; 400 mg QD, n = 6): 0 | Number of subjects (%): Deaths (Safety and tolerability; 400 mg QD, n = 6): 0 | Number of subjects (%) with SAEs (Safety and tolerability; 600 mg QD, n = 6): 0 | Number of subjects (%) with TEAEs (Safety and tolerability; 600 mg QD, n = 6): 3 (50.0) | Number of subjects (%) with TEAEs: Leading to discontinuation (Safety and tolerability; 600 mg QD, n = 6): 1 (16.7) | Number of subjects (%) with TEAEs: Mild (Safety and tolerability; 600 mg QD, n = 6): 2 (33.3) | Number of subjects (%) with TEAEs: Moderate (Safety and tolerability; 600 mg QD, n = 6): 0 | Number of subjects (%) with TEAEs: Not related (Safety and tolerability; 600 mg QD, n = 6): 0 | Number of subjects (%) with TEAEs: Related (Safety and tolerability; 600 mg QD, n = 6): 3 (50.0) | Number of subjects (%) with TEAEs: Severe (Safety and tolerability; 600 mg QD, n = 6): 1 (16.7) | Number of subjects (%): Deaths (Safety and tolerability; 600 mg QD, n = 6): 0 | tolerability (Safety and tolerability): generally well tolerated | tolerability (Safety and tolerability; listed as soticlestat): well tolerated in most healthy subjects up to 400 mg daily | Number of subjects (%) with SAEs (Safety and tolerability; Soticlestat total, n = 30): 0 | Number of subjects (%) with TEAEs (Safety and tolerability; Soticlestat total, n = 30): 14 (46.7) | Number of subjects (%) with TEAEs: Leading to discontinuation (Safety and tolerability; Soticlestat total, n = 30): 2 (6.7) | Number of subjects (%) with TEAEs: Mild (Safety and tolerability; Soticlestat total, n = 30): 12 (40.0) | Number of subjects (%) with TEAEs: Moderate (Safety and tolerability; Soticlestat total, n = 30): 1 (3.3) | Number of subjects (%) with TEAEs: Not related (Safety and tolerability; Soticlestat total, n = 30): 1 (3.3) | Number of subjects (%) with TEAEs: Related (Safety and tolerability; Soticlestat total, n = 30): 13 (43.3) | Number of subjects (%) with TEAEs: Severe (Safety and tolerability; Soticlestat total, n = 30): 1 (3.3) | Number of subjects (%): Deaths (Safety and tolerability; Soticlestat total, n = 30): 0 | Number of subjects (%) with TEAEs (Safety and tolerability; [2]): 14 | Number of subjects (%) with TEAEs: Related (Safety and tolerability; [2]): 13 | clinical laboratory (including hormones), vital signs, physical examination, eye examination or electrocardiographic findings (Safety and tolerability; all doses): No clinically significant findings | liver function test results (Safety and tolerability; all doses): No subjects had abnormal liver function test results | number of TEAE events considered related to soticlestat (Safety and tolerability; all doses): 31 | proportion of TEAEs transient and mild in intensity (Safety and tolerability; all doses): 91% | serious AEs (Safety and tolerability; all doses): No serious AEs were reported | proportion of TEAEs transient and mild in intensity (Safety and tolerability; all doses, listed as soticlestat): over 90% | outcome of TEAEs (Safety and tolerability; before study exit on day 15): reversible and resolved without treatment | TEAE leading to discontinuation (Safety and tolerability; 300 mg BID (cohort 3), study day 9): mild event of confusional state | TEAE leading to discontinuation (Safety and tolerability; 600 mg QD (cohort 4), study day 10): severe event of acute psychosis | total number of TEAEs reported (Safety and tolerability; subjects administered soticlestat, all doses): 45 | tolerability of single doses ([1]; doses up to 1350 mg): well tolerated | circulating levels of 24HC ([1]; single rising doses): dose‐dependent reduction | 24HC levels in the brain (24HC levels in the brain): dose‐dependent reduction in 24HC levels in the brain | soticlestat distribution in the brain (CH24H): substantially lower level of soticlestat distribution in the brain than wild‐type controls
